Measured values of several laboratories.
Each line is one published result; the experiments were not run side by side.
Target: Rho-associated protein kinase 2 (ROCK2, Homo sapiens, UniProt O75116)

CC1=C(C#N)C(c2ccc3c(c2)c(NC(=O)c2ccccc2C)nn3C)C(C#N)=C(C)N1  remaining binding (cell-free assay, competition with immobilised ligand; 1 µM): 93%
F[C@@H]1CCN(c2nccc(-c3cnn4ncccc34)n2)C1  remaining binding (binding; 1 µM): 100%
O=C(NCCCC1CCCCC1)c1ccc(CNC(=O)c2cnn(-c3ccccc3)c2C(F)(F)F)cc1  remaining binding (cell-free assay, competition with immobilised ligand; 0.1 µM): 100%
C=CC(=O)N1CCC(C(=O)NCC(=O)N2CCN(c3nc(-c4cnc(N)nc4C(F)F)nc(N4CCOCC4)n3)CC2)CC1  remaining binding (binding, competition with immobilised ligand; 1 µM): 90%
N#Cc1ccccc1CSc1nnc2c(n1)[nH]c1ccccc12  remaining binding (binding, competition with immobilised ligand; 10 µM): 80%
C[C@@H](c1cccc(C#N)c1)n1cc(Cl)cc(C(N)=O)c1=N  remaining binding (cell-free assay, competition with immobilised ligand; 1 µM): 90%
Cc1cnc(Nc2ccc(C(=O)N3CCC(N4CCCC4)CC3)cc2)nc1-c1cc2ccccc2s1  remaining binding (binding, competition with immobilised ligand; 1 µM): 11%
C[C@@H]1CCN(c2nccc(-c3cnn4ncccc34)n2)C1  remaining binding (binding; 1 µM): 98%
O=C(N[C@H]1CCCCC/C=C\C2C[C@@]2(C(=O)O)NC(=O)[C@@H]2C[C@@H](Oc3ccncc3)CN2C1=O)OC1CCCC1 (stereo partly shown)  remaining binding (binding, competition with immobilised ligand; 1 µM): 100%
CN(C)c1nccc(-c2cnc3ncccn23)n1  remaining binding (binding; 1 µM): 100%
Nc1ncc2c(n1)-c1c([nH]c3ccc(C#CC4CC4)cc13)CCCC2  remaining binding (binding, competition with immobilised ligand; 1 µM): 75%
FC(F)(F)Oc1cccc(-c2cnc3ccc(-c4ccncc4)nn23)c1  remaining binding (binding, competition with immobilised ligand; 5 µM): 42%
CNC(=O)Nc1ccc2c(c1)CC[C@@]21OC(=O)N(CC(=O)N(Cc2ccc(F)cc2)[C@@H](C)C(F)(F)F)C1=O  remaining binding (cell-free assay, competition with immobilised ligand; 1 µM): 96%
CNC(=O)[C@@H]1CC[C@@H](n2c(-c3ccc4cnccc4c3)nc3ccc(C(=O)NCc4cccc(C(N)=O)c4)cc32)C1  remaining binding (binding, competition with immobilised ligand; 1 µM): 100%
N[C@@H]1CCN(c2nccc(-c3cnn4ncccc34)n2)C1  remaining binding (binding; 1 µM): 100%
O=C(NCCCN1CCOCC1)c1ccc(Nc2nccc(-c3cc4ccccc4s3)n2)cc1  remaining binding (binding, competition with immobilised ligand; 1 µM): 46%
